Screens deposited in PubChem by several laboratories.
An excerpt weighted towards active compounds, which were near 3.7% of everything screened.
JMJD2C inh = inhibitors of GASC-1 histone demethylase, primary screen, biochemical, fluorescence, DELFIA europium; Lysine-specific demethylase 4C (Homo sapiens), Q9H3R0; GST-JMJD2C(1-420) H3K9me3 demethylation; inhibition, % at 2.35 µM; 330,000 tested, 0.069% active; AID 2099, 2009;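 active means more than half of a compound's replicate wells show inhibition beyond 50%, single wells judged on their own value; inconclusive means some, but no more than half, of replicates pass 50% inhibition; inactive means no replicate passes 50% inhibition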;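 further: signal counts dimethyl H3K9 product captured on neutravidin plate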
SR-BI uptake up = activators of SR-BI mediated DiI-HDL uptake, primary screen, ldlA[mSR-BI] CHO cells, DiI fluorescence. AID 504775, 2011. 320,000 tested, 0.096% active. 3 h; 100 = double the neutral-control signal. activation, % at 12.5 µM;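 active means mean replicate activation of at least 60% and every replicate at or above 60%; inconclusive means mean or all-replicate condition met, but not both; inactive means mean below 60% and not all replicates reaching 60%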
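System: CHO ldlA[mSR-BI] cells / Medium: HEPES-buffered (25 mM, pH 7.4) F12 plus 0.5% BSA / Probe or stimulus: labelled HDL, 10 µg/mL / Doses: single compound concentration, delivered by pin transfer / Schedule: 3 h, 37 °C / Measured by: DiI fluorescence, bottom read / Measure: cell-associated DiI fluorescence as measure of HDL uptake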
SR-BI DiI inh = inhibitors of SR-BI mediated HDL lipid uptake, primary screen, ldlA[mSR-BI] cells, fluorescence, single point; Scavenger receptor class B member 1 (Mus musculus), Q61009; 320,000 tested, 0.96% active; inhibition, % at 12.5 µM; AID 488896, 2010; ldlA[mSR-BI] CHO cells, DiI-HDL uptake fluorescence, 3 h;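 active means mean replicate inhibition of at least 70% and a set share of replicates each scoring 70 or more; inconclusive means meets just one of the two criteria; inactive means fails both criteria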
Target sequence (Q61009 whole entry, looked up): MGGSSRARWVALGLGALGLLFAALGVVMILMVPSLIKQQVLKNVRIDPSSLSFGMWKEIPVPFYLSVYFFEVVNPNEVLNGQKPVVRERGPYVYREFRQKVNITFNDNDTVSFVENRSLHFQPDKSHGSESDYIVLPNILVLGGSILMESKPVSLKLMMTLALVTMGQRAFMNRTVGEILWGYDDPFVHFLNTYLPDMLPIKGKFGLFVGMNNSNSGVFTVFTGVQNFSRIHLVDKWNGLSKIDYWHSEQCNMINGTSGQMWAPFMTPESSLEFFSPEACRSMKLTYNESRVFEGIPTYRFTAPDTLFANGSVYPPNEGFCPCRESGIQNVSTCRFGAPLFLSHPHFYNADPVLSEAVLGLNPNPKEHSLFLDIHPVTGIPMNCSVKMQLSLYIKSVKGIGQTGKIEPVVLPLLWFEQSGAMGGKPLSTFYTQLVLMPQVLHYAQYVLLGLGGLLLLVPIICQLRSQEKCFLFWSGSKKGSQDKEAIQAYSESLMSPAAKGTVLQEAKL
GAA850 FXN act = FXN promoter activators, primary screen, cell-based, luciferase luminescence, HEK293 lucGAA850 | 360,000 tested, 0.56% active | AID 540364, 2011 | HEK293 lucGAA850 FXN promoter luciferase reporter, 24 h; percent of 10 µM SAHA response | activation, % at 6 µM;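 active means activation above the average of all compounds screened plus 3 SD, cutoff fixed separately per campaign, cut at about 7.5% in these data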
AHR act = AHR activators, primary screen, cell-based, luminescence, luciferase reporter, human. AHR-responsive luciferase reporter cells. activation, % at 5 µM. 320,000 tested, 2.5% active. AID 2796, 2010; in the data active means activation above about 47%
Numbers stand for hits; – = inactive; ? = inconclusive; · = no result given.

SMILES	JMJD2C inh	SR-BI uptake up	SR-BI DiI inh	GAA850 FXN act	AHR act
CCC1(C(=O)OC)CCc2c(cc(OC)c3ccccc23)C1=O (stereo not drawn)	–	·	·	–	54.3
O=C(Cc1csc(NC(=O)c2ccc(F)cc2)n1)NO	–	–	–	–	–
CC(C)C(=O)Nc1cccc(-c2cn3ccccc3n2)c1	–	–	–	–	–
Cc1nc(-c2ccccc2)sc1-c1n[nH]c(=S)n1C	–	–	–	–	93
Cc1c(/C=N/NC(=O)c2ccccc2O)c2ccccn2c1C(=O)c1ccc(F)cc1	–	–	–	–	53
COc1cc(C(=O)Nc2ccc(N(C)C)cc2)cc(OC)c1OC	–	–	–	–	–
O=C(NCc1nnnn1-c1ccc(Cl)cc1)c1ccc(Br)o1	–	–	–	–	–
Brc1cc2c(cc1-c1nc3ccccc3s1)OCO2	–	–	–	–	53.5
COc1ccccc1-n1cc(-c2ccc([N+](=O)[O-])cc2)[nH]c1=S	–	–	–	–	63
CC(Oc1ccccc1)C(=O)N1CCN(c2ccc(N3CCOCC3)nn2)CC1 (stereo not drawn)	–	–	–	–	–
CCCn1c(=N)n(CC(=O)c2cccs2)c2ccccc21	–	–	–	–	–
O=C(Nc1cccc2ccccc12)OCc1cncs1	–	–	–	–	56.5
COc1ccc(Cl)cc1/C=C/c1ccc2cccc(O)c2n1	–	–	83	–	66
Cc1c(C(c2ccc(C(=O)O)cc2)c2c(C)n(C)n(-c3ccccc3)c2=O)c(=O)n(-c2ccccc2)n1C	–	–	76.2	–	–
CC(=O)N1c2ccccc2C2(O)N=C(C)SC12 (stereo not drawn)	–	–	–	–	51.0
O=S(=O)(O)c1cc2oc(-c3ccccc3)nc2c2ccccc12	–	–	–	–	–
c1ccc(-c2noc(-c3ccccc3-c3ccccc3)n2)cc1	–	–	–	–	61.8
Cc1nc(C(=O)Nc2cc(F)cc(Cl)c2)sc1C1(C)CC(c2ccccc2)=NO1 (stereo not drawn)	–	–	80	–	–
COc1ccc(NC(=O)CN2CCN(CC(=O)Nc3ccc(F)cc3)CC2)c(OC)c1	–	–	–	–	–
CNC(=O)C1C2C=CC3(O2)C1C(=O)N(C1CC1)C3C(=O)NCc1ccc(OC)cc1 (stereo not drawn)	–	–	–	–	–
Cc1ccc(CS(=O)(=O)Cc2ccc(C(=O)NCCCN3CC(C)CC(C)C3)o2)cc1 (stereo not drawn)	–	–	–	–	–
COc1ccc(Br)cc1CN(C)CC(=O)NCc1ccc(F)cc1	53	–	–	–	–
CC1CC=CCC1(CO)CO (stereo not drawn)	·	–	–	–	·
CCOc1ccc(S(=O)(=O)N2CCOCC2)cc1NC(=O)Cc1c(F)cccc1Cl	–	–	–	–	–
CCc1cccc(NC(=O)c2cccc3c2C(=O)N(CC2CCCO2)C3)c1 (stereo not drawn)	–	–	–	–	–
SMILES	JMJD2C inh	SR-BI uptake up	SR-BI DiI inh	GAA850 FXN act	AHR act
COc1ccccc1C=NN=C(N)C(N)=NN=Cc1ccccc1OC	·	–	–	–	·
Cc1ccc(-c2csc(NC(=O)/C=C/c3ccco3)c2C(=O)O)cc1	–	–	–	–	–
COc1ccc(CN(CC(=O)NCCc2ccccc2)C(=O)CCC(=O)Nc2ccccn2)cc1	–	–	–	–	–
CC(=O)Nc1ccc(NC(=O)c2cc(-c3ccccc3)nc3ccccc23)cc1	–	–	75	–	·
CCCN(CCC)C(=O)Cn1c2ccccc2c2nc(=O)cc(C)n21	–	–	–	–	50.5
S=c1nc(-c2ccc(Br)cc2)[nH]c2ccccc12	–	·	·	–	–
Cc1ccc(-c2nc(C#N)c(NCC3CCCO3)o2)cc1 (stereo not drawn)	–	–	–	–	63
COc1cc(NC(=O)NCc2ccco2)ccc1-c1ccc(NC(=O)NCc2ccco2)cc1OC	·	–	74	–	·
COCC(=O)Nc1c(C(=O)Nc2ccc3c(c2)OCCO3)oc2ccccc12	–	–	–	–	55.3
CCCCc1ccc(N=N/C(C(=O)Nc2ccc(NC(C)=O)cc2OC)=C(/C)O)cc1	–	–	78	–	–
Cc1ccc2oc(-c3cccc(NC(=S)NC(=O)c4cccs4)c3)nc2c1	–	–	–	–	–
COc1cc(OC)cc(-c2nnc(SCC(=O)N3CCOCC3)o2)c1	–	·	·	–	–
O=C1CCC(C(=O)NCc2ccccc2)N1 (stereo not drawn)	–	–	–	–	–
CSCC[C@H](NC(=O)c1cc2c([nH]c3ccccc32)c(-c2ccccc2)n1)C(=O)O	–	–	–	–	–
O=C(c1ccccc1)c1ccc(NCCCn2ccnc2)c([N+](=O)[O-])c1	–	–	–	–	–
CCc1nnc(NC(=O)c2nc(S(=O)(=O)Cc3ccccc3)ncc2Cl)s1	–	–	–	–	–
COc1cccc(C(=O)NC(=S)NCc2ccco2)c1	–	–	–	–	–
O=C(Nc1ccc(/C=C/c2nc3ccccc3o2)cc1)c1c(F)cccc1F	–	–	–	–	49
CCCc1c(C(=O)N/N=C/c2ccc(OCc3ccccc3)c(OC)c2)nnn1-c1nonc1N	–	–	75.8	–	–
Cc1cc(C)c(OCC(=O)OCC(=O)N2CCc3ccccc3C2)c(C)c1	–	–	–	–	–
COc1ccccc1CNc1nc(NCCN2CCNC2=O)c2sccc2n1	·	·	·	–	·
COc1ccccc1OCC(=O)N/N=C/c1cccc2cccnc12	–	–	–	–	–
c1ccc(-c2cc3nc(NCc4ccc5c(c4)OCO5)ccn3n2)cc1	·	·	·	–	·
CCOc1cc(C(=O)OCc2cc(=O)n3c(C)csc3n2)ccc1OC	–	–	78	–	–
Oc1cccc2ccc(/C=C/c3ccccc3Cl)nc12	–	–	–	–	–
O=C(NCc1cccs1)C1CC(=O)N(Cc2ccccc2)C1 (stereo not drawn)	–	–	–	–	–
COc1ccccc1CN1C(=O)[C@@H]2Cc3c([nH]c4ccccc34)C(C)(C)N2C1=O	–	–	76	–	–
COc1cc(Cl)c(C)cc1NC(=O)CSc1nnc(CCC(=O)O)c(=O)[nH]1	–	–	–	–	–
CN1CCN(c2ncnc3sc(-c4ccccc4)cc23)CC1	–	–	–	–	54.6
